Assay outcomes (PubChem BioAssay)
Cl transport mod = modulates chloride dependent transport by human KCC2 | B-score of Tl+ flux slope (higher = more flux/activation; lower = inhibition) at 10 µM | KCC2 cells, thallium flux FluoZin-2 fluorescence | AID 1456 | actives 2.2% (n = 190,000);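 active = thallium flux slope and its plate-corrected score both differing from the plate sample mean at a set confidence after two filtering rounds, in either direction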;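 note: slope of fluorescence scaled to starting intensity during 10 to 20 s after thallium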
Dynein cargo inh = dynein cargo transport inhibition; 3617.4 mouse cells, GR-EGFP nuclear translocation imaging; test concentration mostly 20 µM; stimulated with dexamethasone, 1 µM; hits give low values; z-score, hits read low; actives 0.47% (n = 220,000);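 active = plate z-score of nuclear minus cytoplasmic receptor signal below a set negative limit, without overly bright fluorescence or cell loss, cut at about -3.5 in these data, passing the limit was not always enough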;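 note: z-score of nuclear minus cytoplasmic ring GR-EGFP intensity difference per well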
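Also added – dexamethasone, 1.0 µM final · Buffer or medium – tet-free, stripped-serum medium · Schedule – induction 48 h, compound 1 h, agonist 30 min · Detection – formaldehyde fixation, Hoechst nuclear stain, 10x automated fluorescence imaging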
V-ATPase pHluor = regulators of yeast V-ATPase proton transport; S. cerevisiae, pHLuorin cytosolic pH fluorescence; response, % at 10 µM; actives 0.37% (n = 350,000); in the data active = response mostly above about 7.3%, no sharp cut-off; inactive = mostly below about 5.4%; note: actives read high
ABCB6 inh 2 = inhibitors of human ABC transporter ABCB6 | actives 0.19% (n = 360,000) | K562-ABCB6 porphyrin accumulation, flow cytometry, 1 h; hits give low values | fluorescence ratio to DMSO, % at 10 µM | Q9NP58;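 active = fluorescence ratio to DMSO below 75%, the collection mean minus 3 SD; inconclusive = too few cells collected in the well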;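 note: signal is porphyrin accumulated inside mitochondria; 100% equals median channel fluorescence of DMSO control wells; lower ratio means ABCB6 inhibition with less porphyrin fluorescence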
Target sequence (Q9NP58 whole entry, looked up): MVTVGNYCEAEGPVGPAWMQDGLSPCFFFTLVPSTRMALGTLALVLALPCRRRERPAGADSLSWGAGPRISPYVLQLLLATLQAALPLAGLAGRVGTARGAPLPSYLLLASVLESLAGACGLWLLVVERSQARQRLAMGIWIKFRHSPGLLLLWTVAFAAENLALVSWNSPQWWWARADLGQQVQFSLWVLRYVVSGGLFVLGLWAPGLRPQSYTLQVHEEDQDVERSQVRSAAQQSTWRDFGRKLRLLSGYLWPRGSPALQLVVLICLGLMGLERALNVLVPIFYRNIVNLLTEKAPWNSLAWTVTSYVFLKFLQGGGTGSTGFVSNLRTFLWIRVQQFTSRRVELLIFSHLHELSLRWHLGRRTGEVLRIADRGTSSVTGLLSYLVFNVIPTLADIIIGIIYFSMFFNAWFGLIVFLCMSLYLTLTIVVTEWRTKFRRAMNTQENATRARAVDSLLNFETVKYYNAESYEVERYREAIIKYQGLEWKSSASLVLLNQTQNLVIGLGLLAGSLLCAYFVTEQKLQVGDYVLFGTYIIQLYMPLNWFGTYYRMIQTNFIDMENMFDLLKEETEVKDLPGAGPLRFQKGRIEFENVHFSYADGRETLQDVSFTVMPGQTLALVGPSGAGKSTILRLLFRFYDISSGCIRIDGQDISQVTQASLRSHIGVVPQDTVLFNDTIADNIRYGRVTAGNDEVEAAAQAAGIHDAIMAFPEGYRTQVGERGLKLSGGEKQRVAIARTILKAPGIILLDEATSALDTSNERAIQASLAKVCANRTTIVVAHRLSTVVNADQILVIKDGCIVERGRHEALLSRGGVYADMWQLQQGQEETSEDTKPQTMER
p-CIP stab down = lowers stability of the mouse p/CIP coactivator protein. F442A p/CIP-EGFP cells, EGFP fluorescence, 16 h. AID 1984. decrease of EGFP signal, % at 10 µM. actives 0.01% (n = 290,000). Q05BA5;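 active = EGFP signal decrease of at least 30% at 10 µM or well 3 SD below plate mean, unless failing retest; inactive = the rest, including hits failing retest or dose response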
KCC2 secondary = confirmation of human KCC2 transport modulators | HEK293-KCC2, thallium flux, FluoZin2 fluorescence; hits give high values | shares compounds with Cl transport mod | normalised thallium flux (F/F0 slope) at 10 µM | AID 1713 | actives 15% (n = 3,700);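 active = thallium flux slope above the same plate's solvent-only control mean plus 3 SD; inconclusive = the two replicate wells disagree; inactive = no significant difference from solvent-only control wells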
KCC2 bumet counter = thallium flux persisting under bumetanide in KCC2 cells, counter-screen secondary assay; actives 49% (n = 3,700); normalized thallium flux at 10 µM; HEK293-KCC2 + bumetanide/ouabain, thallium flux FluoZin2; hits give high values; shares compounds with Cl transport mod;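 active = thallium entry rate above the same plate's blocked-transporter control wells by more than 3 SD; inconclusive = the two repeat wells disagree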;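 note: raw slope of fluorescence over initial fluorescence between 10 and 20 s after thallium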
KCC2 sec2 = confirmation of human KCC2 transport modulators. HEK293-KCC2, thallium flux FluoZin2 fluorescence; actives lie on both sides; F/F0 rise rate, 10–20 s post-thallium. normalized thallium flux at 10 µM. AID 1715. shares compounds with Cl transport mod. actives 23% (n = 3,700);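 active = thallium flux slope more than 3 SD above or below the plate's solvent-only control mean, mostly below; inconclusive = the two repeat wells disagreed; inactive = no significant shift from solvent-only controls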;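 note: raw slope with 0.1% DMSO as baseline and bumetanide as block control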
HEK293 Tl flux = parental HEK flux effect, counter-screen | HEK293 parental cells, thallium flux FluoZin2, ouabain; baseline-ratio fluorescence slope, 10–20 s after thallium | thallium flux rate (normalised fluorescence) at 10 µM | actives 46% (n = 3,700) | shares compounds with Cl transport mod;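 active = thallium flux rate significantly above the same plate's solvent-only control wells, beyond their mean plus 3 SD; inconclusive = the two replicate wells gave conflicting results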
KCC2 retest ouab = confirmation of human KCC2 modulators with ouabain. shares compounds with Cl transport mod. HEK293-KCC2, thallium flux FluoZin2 fluorescence; bidirectional: low = inhibitor, high = activator. raw Tl+ flux slope (below DMSO = inhibition, above = activation) at 10 µM. actives 48% (n = 3,700);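 active = thallium flux slope beyond 3 SD from same-plate DMSO control mean in most replicates, usually higher, sometimes lower; inconclusive = repeat tests gave conflicting results; inactive = no significant difference from controls in most replicates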;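 note: slope of initial-normalized fluorescence between seconds 10 and 20 after thallium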
HEK293 Tl flux2 = parental HEK flux effect, counter-screen 2; shares compounds with Cl transport mod; HEK293 parental, thallium flux FluoZin-2 fluorescence slope; thallium flux slope at 10 µM; actives 33% (n = 3,700);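 active = thallium flux slope above the same plate's solvent-control mean plus 3 SD in both duplicate wells; inconclusive = duplicate wells that disagreed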;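 note: run without ouabain in cells lacking the KCC2 cotransporter; slope of fluorescence scaled to its starting value between 10 and 20 s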
Numbers without * were called inactive; ? = inconclusive; · = no result given. This excerpt belongs to a sample that is enriched for hits.

SMILES | Cl transport mod | Dynein cargo inh | V-ATPase pHluor | ABCB6 inh 2 | p-CIP stab down | KCC2 secondary | KCC2 bumet counter | KCC2 sec2 | HEK293 Tl flux | KCC2 retest ouab | HEK293 Tl flux2
CCC(CNC(=O)c1c(C)nn(-c2ccccc2)c1Cl)c1ccccc1 (stereo not given) | · | · | 0 | 104 | -1 | · | · | · | · | · | ·
COc1cccc(-c2nc(CS(=O)(=O)CC(=O)NCc3ccccc3)c(C)o2)c1 | -4.1* | -1.5 | 0 | 96 | -7 | 0.0087 | 0.0058 | 0.037 | 0.0045 | ? | 0.012
C=CCn1c(C)cc(C(=O)CSc2nnc(Cc3ccccc3)o2)c1C | · | -0.34 | -1 | 94 | 10 | 0.007 | 0.0062 | 0.03* | 0.0036 | 0.017* | 0.011
O=C(CSc1nc2ccccc2c(=O)n1Cc1ccc(F)cc1)NCc1cccs1 | 27* | -0.61 | -3 | 95 | 7 | 0.0066 | 0.031* | 0.05* | 0.035* | 0.038* | 0.036*
Oc1c(Br)cc(C=Nc2ccc3nc(-c4ccccc4)[nH]c3c2)c(O)c1Br | -3.5* | -0.57 | -3 | · | 8 | 0.0071 | 0.0046 | 0.028 | 0.0062 | 0.013* | 0.0087
Cc1ccc(-n2nc(C)c(NS(=O)(=O)c3ccccc3)c2C)cc1C | · | -0.52 | 2 | 97 | 8 | · | · | · | · | · | ·
NC(=O)NNC(=S)Nc1cccc2ccccc12 | -0.42 | 0.41 | -3 | 99 | 3 | · | · | · | · | · | ·
Cc1nc2c(OCc3ccc(C#N)cc3)cccn2c1N(C)Cc1cccs1 | · | · | · | 95 | · | · | · | · | · | · | ·
S=C(Nc1ccccc1)Nc1nccs1 | 138* | 0.87 | -1 | 93 | -4 | 0.01* | 0.084* | 0.05* | 0.07* | 0.069* | 0.039*
NC(c1csc(NC(=O)c2cccc(OC(F)(F)F)c2)n1)c1ccccc1Cl (stereo not given) | · | · | · | 150 | · | · | · | · | · | · | ·
Cc1ccc(S(=O)(=O)/N=C(/NC(=S)Nc2cccc(C)c2)c2ccccc2)cc1 | 20* | -0.15 | -3 | 96 | -11 | 0.0062 | 0.03* | 0.042* | 0.022* | 0.035* | 0.024*
C/C(=N\NC(=O)c1ccncc1)c1ccc(N2CCOCC2)cc1 | · | · | -1 | 96 | · | · | · | · | · | · | ·
Cc1ccc(NC(=O)c2cc(S(=O)(=O)N3CCCCC3)c[nH]2)cc1Cl | · | · | · | 95 | · | · | · | · | · | · | ·
O=C(N1CCOCC1)n1nnc2ccccc21 | 7.5* | -0.57 | 1 | 99 | -17 | 0.0066 | ? | 0.027 | 0.0078 | 0.019 | 0.01
O=C(CSc1nnc(COc2ccccc2)o1)Nc1ccc(F)cc1 | · | · | 6 | 97 | 1 | · | · | · | · | · | ·
CC(=O)Nc1ccc(S(=O)(=O)N2CCN(S(=O)(=O)c3ccc(NC(C)=O)cc3)CC2)cc1 | · | · | 3 | 96 | 9 | · | · | · | · | · | ·
Cc1cccc(NC(=S)NNC(=O)c2cc3c(s2)CCC(C)C3)c1C (stereo not given) | 37* | 1.5 | -2 | 95 | 0 | 0.0066 | 0.08* | 0.061* | 0.064* | 0.062* | 0.059*
CCCCNC(=O)C1(C)CCCCCN1Cc1cc2ccccc2o1 (stereo not given) | · | · | · | 91 | · | · | · | · | · | · | ·
O=C(NCCc1ccc(F)cc1)Nc1ccc([N+](=O)[O-])cc1 | · | · | -3 | 97 | -11 | · | · | · | · | · | ·
CC1CCC(NC(=O)CN2C(=O)C3CC=CCC3C2=O)CC1 (stereo not given) | · | · | 3 | 98 | · | · | · | · | · | · | ·
Cc1oc2cc(O)cc(C)c2c(=O)c1-c1cnn(-c2ccccc2)c1 | -1.9 | -0.19 | 0 | 97 | -14 | 0.0084 | 0.006 | 0.034 | 0.0038 | 0.018 | 0.011
CCOC(=O)N1CCN(C(=O)c2ccc3c(=O)n(Cc4ccc(Cl)cc4)c(=S)[nH]c3c2)CC1 | · | -0.17 | 4 | 94 | 2 | 0.0063 | 0.015* | 0.032 | 0.013* | ? | 0.016*
CC1CC(=O)c2cnc(Nc3cccc(C(F)(F)F)c3)nc2C1 (stereo not given) | -3* | -0.46 | -3 | 96 | -12 | 0.012* | ? | 0.034 | 0.0081 | 0.023 | 0.011
CCOc1ccc(/C=C2\SC(=S)NC2=O)cc1OC | 9.4* | -0.52 | -2 | 100 | -1 | 0.013* | 0.02* | ? | 0.016* | 0.023 | 0.012*
CCCOc1ccc(/C=C/C(=O)NC2CCCCC2)cc1OC | · | · | -5 | 96 | -4 | · | · | · | · | · | ·
SMILES | Cl transport mod | Dynein cargo inh | V-ATPase pHluor | ABCB6 inh 2 | p-CIP stab down | KCC2 secondary | KCC2 bumet counter | KCC2 sec2 | HEK293 Tl flux | KCC2 retest ouab | HEK293 Tl flux2
CN1CCC(N(C)C(=S)NC(=O)c2cc(-c3cccc(Br)c3)nc3ccccc23)CC1 | 16* | 1.2 | -1 | 95 | 0 | 0.0048 | 0.015* | 0.035 | 0.012* | ? | 0.014*
CCOc1ccc2c(c1)c(N=NC(N)=S)c(O)n2C | 8.2* | 1.3 | -1 | 96 | -3 | ? | 0.035* | 0.039 | 0.015* | 0.027 | 0.012*
CN(C)/C=N/NC(=O)c1ccccc1 | -0.11 | -0.23 | -2 | 105 | -2 | · | · | · | · | · | ·
CC1CN(C(=O)CCNC(=O)c2ccc(Br)cc2)CC(C)O1 (stereo not given) | · | · | 1 | 100 | · | · | · | · | · | · | ·
O=C(c1ccccc1)N1CCN=C1c1ccccc1 | 0.33 | 0.13 | 3 | 100 | 4 | · | · | · | · | · | ·
O=C(CN1C(=O)NC(Cc2ccccc2)C1=O)NC(=O)NC1CCCCC1 (stereo not given) | -4.6* | -0.23 | 0 | 93 | -5 | 0.018 | 0.004 | ? | 0.008 | 0.015* | 0.01
CCCS(=O)(=O)N1CCC(C(=O)N2CCC(Cc3ccccc3)CC2)CC1 | · | 0.65 | 2 | 108 | -12 | 0.0076 | 0.0066 | 0.029 | 0.0075 | 0.028* | 0.01
O=C(NC(=S)NCCC1=CCCCC1)c1cccnc1 | 14* | -0.21 | 3 | 95 | 3 | 0.0098 | 0.036* | 0.031 | 0.013* | ? | 0.011*
COc1ccc(NC(=O)Nc2ccc3c(c2)C(=O)N([C@@H](C)CO)C[C@@H](C)[C@@H](CN(C)S(=O)(=O)c2cccs2)O3)cc1 | · | · | -3 | 97 | · | · | · | · | · | · | ·
CCCCCCCCCC(=O)NNC(=O)c1c(O)c2ccccc2n(CC)c1=O | 5.2* | -0.14 | 1 | 98 | -11 | 0.0064 | 0.016* | 0.03 | 0.016* | 0.024* | 0.015*
Cc1ccc(S(=O)(=O)N2C[C@H]3n4c(=O)ccc(=O)n4C[C@H](OC(=O)NCc4ccccc4F)[C@@]3(O)C2)cc1 | · | · | 0 | 99 | · | · | · | · | · | · | ·
CN(C(=O)c1ccccc1)C(=O)c1ccccc1 | · | · | -4 | 104 | · | · | · | · | · | · | ·
CC1(C)CC(NC(=O)c2cccc(S(=O)(=O)Nc3cccc(Cl)c3)c2)CC(C)(C)N1 | · | · | 8 | 100 | · | · | · | · | · | · | ·
CCCCn1c(SCC(=O)Nc2ccc3c(c2)CCC3)nc2ccccc2c1=O | 9* | -0.055 | 0 | 101 | -9 | 0.0061 | 0.014* | 0.036 | 0.017* | ? | 0.02*
